Data taken from ChEMBL document CHEMBL1125874, “N-(4-Isoxazolylthiazol-2-yl)oxamic acid derivatives as potent orally active antianaphylactic agents” (1991).
Active and inactive are the calls of the source.

Assays:
Rattus norvegicus [1] = assay: Antianaphylactic activity against IgE-mediated rat passive cutaneous anaphylaxis (PCA) model after intraperitoneal administration.; format: functional; conditions: ip
Procedure, shortened: (§1)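 Female Sprague-Dawley rats (~200 g) received rat anti-ovoalbumin IgE antiserum intradermally at four back sites. Drug in 2% gum arabic given po (10 mL/kg) 10 min or ip (5 mL/kg) 5 min before challenge. Blue-spot area measured at 30 min versus vehicle controls. ED50 by linear regression on at least three doses.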

Rattus norvegicus [2] = assay: Antianaphylactic activity against IgE-mediated rat passive cutaneous anaphylaxis (PCA) model after oral administration.; format: functional; procedure, shortened: as §1
Cavia porcellus [3] = species: Cavia porcellus; assay: Inhibitory effect on Antigen-induced SRS-A (slow reacting substance of anaphylaxis) like material release from sensitized guinea pig lung fragments at a concentration of 10 E -5 M; format: functional
Procedure, shortened: (§2)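 Lungs from ovoalbumin-sensitized guinea pigs were taken at 3 weeks and minced in Krebs' solution (0.1 g tissue/mL). Suspension incubated 15 min at 37 °C. Drug added, then ovoalbumin 1 μg 5 min later, for 15 min at 37 °C. SRS-A-like activity of the filtrate assayed on isolated guinea pig ileum, as % inhibition versus saline controls.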

Cavia porcellus [4] = species: Cavia porcellus; assay: Inhibitory effect on Antigen-induced SRS-A (slow reacting substance of anaphylaxis) like material release from sensitized guinea pig lung fragments at a concentration of 10 E -6 M; format: functional; procedure, shortened: as §2
Cavia porcellus [5] = species: Cavia porcellus; assay: Inhibitory effect on Antigen-induced SRS-A (slow reacting substance of anaphylaxis) like material release from sensitized guinea pig lung fragments at a concentration of 10 E -4 M; format: functional; procedure, shortened: as §2
Rattus norvegicus [6] = assay: Antianaphylactic activity against IgE-mediated rat PCA model after oral administration; Not active; format: functional, organism-based; procedure, shortened: as §1
Rattus norvegicus [7] = assay: Antianaphylactic activity at the bronchopulmonary level against IgE-mediated rat PPA model when administered orally.; format: functional; conditions: po
Procedure, shortened: (§3)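 Rats passively sensitized iv with anti-ovoalbumin serum (1 mL/rat). Challenge was iv ovoalbumin 4 mg/kg. Bronchoconstriction measured as air overflow (Konzett-Rössler). Drug given po in 2% gum arabic (10 mL/kg) 30 min before, or iv in 10% DMSO (1 mL/kg) 15 min before. ED50 by linear regression.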

Rattus norvegicus [8] = assay: Antianaphylactic activity at the bronchopulmonary level against IgE-mediated rat PPA model when administered intravenously.; format: functional; conditions: iv; procedure, shortened: as §3
Cavia porcellus [9] = assay: Aantianaphylactic activity at the bronchopulmonary level against IgG-mediated APA model of guinea pig when administered intraperitoneally.; format: functional; conditions: ip
Procedure, shortened: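 Guinea pigs (either sex, 300-400 g) sensitized by a single ip dose of ovoalbumin in liquid petrolatum (20 mg/mL). Tested 3 weeks later. Drug given ip in 2% gum arabic (5 mL/kg) 30 min before aerosol challenge with 2% ovoalbumin. Read-out is delay to severe dyspnea in seconds, with 3 min cutoff. ED50 by linear regression.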

Cavia porcellus [10] = species: Cavia porcellus; assay: Inhibitory effect on Antigen-induced SRS-A (slow reacting substance of anaphylaxis) like material release from sensitized guinea pig lung fragments at a concentration of 10 E -7 M; format: functional; procedure, shortened: as §2
Cavia porcellus [11] = species: Cavia porcellus; assay: Inhibitory effect on Antigen-induced SRS-A (slow reacting substance of anaphylaxis) like material release from sensitized guinea pig lung fragments at a concentration of 10 E -8 M; format: functional; procedure, shortened: as §2

Compound CCOCCOC(=O)C(=O)Nc1nc(-c2cc(Br)no2)cs1 has an ED50 (Rattus norvegicus [1]) of 11 mg/kg and an ED50 (Rattus norvegicus [2]) of over 30 mg/kg.

With CCOCCOC(=O)C(=O)Nc1nc(-c2c(-c3ccccc3)noc2C)cs1 the ED50 (Rattus norvegicus [1]) was over 10 mg/kg and the ED50 (Rattus norvegicus [2]) was over 100 mg/kg.

CCOCCOC(=O)C(=O)Nc1nc(-c2cc(Cl)no2)cs1 gave an ED50 (Rattus norvegicus [1]) of 6 mg/kg and an ED50 (Rattus norvegicus [2]) of over 30 mg/kg.

In the case of Cc1cc(-c2csc(NC(=O)C(=O)O)n2)on1.NCCCC[C@H](N)C(=O)O, the ED50 (Rattus norvegicus [1]) is reported as 0.3 mg/kg and the ED50 (Rattus norvegicus [2]) is reported as 6 mg/kg.

O=C(Nc1nc(-c2cc(-c3c(F)cccc3Cl)no2)cs1)C(=O)OCc1ccccc1 gave an ED50 (Rattus norvegicus [1]) of over 30 mg/kg and an ED50 (Rattus norvegicus [2]) of over 30 mg/kg.

Work on NCCCC[C@H](N)C(=O)O.O=C(O)C(=O)Nc1nc(-c2cc(-c3ccccc3)no2)cs1 yielded an ED50 (Rattus norvegicus [1]) of 0.24 mg/kg and an ED50 (Rattus norvegicus [2]) of 2.4 mg/kg.

In the case of CCOCCOC(=O)C(=O)Nc1nc(-c2c(-c3c(F)cccc3Cl)noc2C)cs1, the ED50 (Rattus norvegicus [1]) is reported as over 10 mg/kg and the ED50 (Rattus norvegicus [2]) is reported as over 30 mg/kg.

NCCO.O=C(O)C(=O)Nc1nc(-c2cc(-c3ccccc3)no2)cs1 was tested, and the ED50 (Rattus norvegicus [1]) was 0.24 mg/kg and the ED50 (Rattus norvegicus [2]) was 0.6 mg/kg.

CCOCCOC(=O)C(=O)Nc1nc(-c2cc(-c3c(F)cccc3Cl)no2)cs1 gave an ED50 (Rattus norvegicus [1]) of 1.1 mg/kg and an ED50 (Rattus norvegicus [2]) of over 30 mg/kg.

O=C([O-])c1cc(=O)c2c(OCC(O)COc3cccc4oc(C(=O)[O-])cc(=O)c34)cccc2o1.[Na+].[Na+] [CROMOLYN SODIUM] gave an Inhibition (Cavia porcellus [3]) of 38%, an Inhibition (Cavia porcellus [4]) of 20% and an ED50 (Rattus norvegicus [1]) of 12 mg/kg. For the same compound, the Inhibition (Cavia porcellus [5]) was 46%, the ED50 (Rattus norvegicus [6]) was “inactive” and the ED50 (Rattus norvegicus [7]) was over 100 mg/kg. It also gave an ED50 (Rattus norvegicus [8]) of 0.82 mg/kg and an ED50 (Cavia porcellus [9]) of over 1000 mg/kg.

NCCCC[C@H](N)C(=O)O.O=C(O)C(=O)Nc1nc(-c2cc(Br)no2)cs1 was tested, and the ED50 (Rattus norvegicus [1]) was 0.5 mg/kg and the ED50 (Rattus norvegicus [2]) was 8 mg/kg.

Compound CCOC(=O)C(=O)Nc1nc(-c2cc(C)no2)cs1 has an ED50 (Rattus norvegicus [1]) of 0.2 mg/kg and an ED50 (Rattus norvegicus [2]) of 0.7 mg/kg.

For COCCOC(=O)C(=O)Nc1nc(-c2cc(Br)no2)cs1, the ED50 (Rattus norvegicus [1]) was 7 mg/kg and the ED50 (Rattus norvegicus [2]) was over 100 mg/kg.

NCCO.O=C(O)C(=O)Nc1nc(-c2conc2-c2c(F)cccc2Cl)cs1 was tested, and the ED50 (Rattus norvegicus [1]) was 30 mg/kg and the ED50 (Rattus norvegicus [2]) was over 100 mg/kg.

O=C(O)C(=O)Nc1nc(-c2cc(Br)no2)cs1 gave an ED50 (Rattus norvegicus [1]) of 3 mg/kg and an ED50 (Rattus norvegicus [2]) of over 30 mg/kg.

CCOCCOC(=O)C(=O)Nc1nc(-c2cc(C(=O)OCC)no2)cs1 was tested, and the ED50 (Rattus norvegicus [1]) was 0.08 mg/kg and the ED50 (Rattus norvegicus [2]) was 1.9 mg/kg.

CCOCCOC(=O)C(=O)Nc1nc(-c2cc(C)no2)cs1 [ASOBAMAST] was tested, and the Inhibition (Cavia porcellus [3]) was 52%, the Inhibition (Cavia porcellus [4]) was 48% and the ED50 (Rattus norvegicus [1]) was 0.04 mg/kg. It also gave an Inhibition (Cavia porcellus [10]) of 43%, an ED50 (Rattus norvegicus [7]) of 4.7 mg/kg and an ED50 (Rattus norvegicus [8]) of 0.09 mg/kg. The ED50 (Cavia porcellus [9]) was 185 mg/kg, the Inhibition (Cavia porcellus [11]) was 18% and the ED50 (Rattus norvegicus [2]) was 1.3 mg/kg.

CCOCCOC(=O)C(=O)Nc1nc(-c2conc2C)cs1 was tested, and the ED50 (Rattus norvegicus [1]) was over 100 mg/kg and the ED50 (Rattus norvegicus [2]) was over 100 mg/kg.

Compound NCCO.O=C(O)C(=O)Nc1nc(-c2cc(-c3c(F)cccc3Cl)no2)cs1 has an ED50 (Rattus norvegicus [1]) of 2.4 mg/kg and an ED50 (Rattus norvegicus [2]) of over 30 mg/kg.

With CCOCCOC(=O)C(=O)Nc1nc(-c2cc(COC)no2)cs1 the ED50 (Rattus norvegicus [1]) was 2.4 mg/kg and the ED50 (Rattus norvegicus [2]) was 0.7 mg/kg.

CC(C)(C)OC(=O)C(=O)Nc1nc(-c2cc(-c3ccccc3)no2)cs1 was tested, and the ED50 (Rattus norvegicus [1]) was 9 mg/kg and the ED50 (Rattus norvegicus [2]) was 7 mg/kg.

CCOCCOC(=O)C(=O)Nc1nc(-c2cc(OC)no2)cs1 was tested, and the ED50 (Rattus norvegicus [1]) was 3 mg/kg and the ED50 (Rattus norvegicus [2]) was 11 mg/kg.

NCCCC[C@H](N)C(=O)O.O=C(O)C(=O)Nc1nc(-c2conc2-c2ccccc2)cs1 was tested, and the ED50 (Rattus norvegicus [1]) was over 100 mg/kg and the ED50 (Rattus norvegicus [2]) was over 100 mg/kg.

With NCCO.O=C(O)C(=O)Nc1nc(-c2cc(-c3ccccc3)on2)cs1 the ED50 (Rattus norvegicus [1]) was 0.23 mg/kg and the ED50 (Rattus norvegicus [2]) was 2.6 mg/kg.

With CCOC(=O)C(=O)Nc1nc(-c2cc(Br)no2)cs1 the ED50 (Rattus norvegicus [1]) was 12 mg/kg and the ED50 (Rattus norvegicus [2]) was over 100 mg/kg.

For NCCO.O=C(O)C(=O)Nc1nc(-c2cc(Br)no2)cs1, the ED50 (Rattus norvegicus [1]) was 7 mg/kg and the ED50 (Rattus norvegicus [2]) was over 30 mg/kg.

For CCOCCOC(=O)C(=O)Nc1nc(-c2cc(C)on2)cs1, the ED50 (Rattus norvegicus [1]) was 1.3 mg/kg and the ED50 (Rattus norvegicus [2]) was 2 mg/kg.

In the case of CCOCCOC(=O)C(=O)Nc1nc(-c2cc(-c3ccccc3)on2)cs1, the ED50 (Rattus norvegicus [1]) is reported as 0.2 mg/kg and the ED50 (Rattus norvegicus [2]) is reported as 13 mg/kg.

NCCO.O=C(O)C(=O)Nc1nc(-c2cc(CO)no2)cs1 gave an ED50 (Rattus norvegicus [1]) of 0.007 mg/kg and an ED50 (Rattus norvegicus [2]) of 0.7 mg/kg.

Compound NCCO.O=C(O)C(=O)Nc1nc(-c2cc(CO)on2)cs1 has an ED50 (Rattus norvegicus [1]) of over 100 mg/kg and an ED50 (Rattus norvegicus [2]) of over 30 mg/kg.

NCCO.O=C(O)C(=O)Nc1nc(-c2cc(Cl)no2)cs1 was tested, and the ED50 (Rattus norvegicus [1]) was over 30 mg/kg and the ED50 (Rattus norvegicus [2]) was over 30 mg/kg.

CCOCCOC(=O)C(=O)Nc1nc(-c2cc(CO)on2)cs1 gave an ED50 (Rattus norvegicus [1]) of 1.8 mg/kg and an ED50 (Rattus norvegicus [2]) of 14 mg/kg.

CCOCCOC(=O)C(=O)Nc1nc(-c2cc(OCc3ccccc3)no2)cs1 showed an ED50 (Rattus norvegicus [1]) of 3.7 mg/kg and an ED50 (Rattus norvegicus [2]) of over 100 mg/kg.

Work on COc1cc(-c2csc(NC(=O)C(=O)O)n2)on1.NCCO yielded an ED50 (Rattus norvegicus [1]) of 1.2 mg/kg and an ED50 (Rattus norvegicus [2]) of 8 mg/kg.

For CCOCCOC(=O)C(=O)Nc1nc(-c2cc(Br)no2)c(CC)s1, the ED50 (Rattus norvegicus [1]) was 3 mg/kg and the ED50 (Rattus norvegicus [2]) was 9 mg/kg.

Work on Cc1cc(-c2csc(NC(=O)C(=O)O)n2)no1.NCCCC[C@H](N)C(=O)O yielded an ED50 (Rattus norvegicus [1]) of 1.7 mg/kg and an ED50 (Rattus norvegicus [2]) of 17 mg/kg.
